Source: PubChem
MPTP block: blocks calcium-induced mitochondrial swelling. isolated mouse mitochondria, Ca2+ swelling absorbance, 30 min. inhibition, % at 10 µM. 1.4% of 360,000 active. AID 602449;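 active means inhibition of 50% or more, scaled per plate between neutral and stimulator controls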;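 further: 0% = DMSO wells given calcium and 100% = 1 mM EGTA wells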
ATG4B inhibitor: ATG4B (human) cysteine protease inhibition; inhibition, % at 8.33 µM; Q9Y4P1; ATG4B cleavage of LC3-PLA2, NBD-HPC fluorescence, 1 h; 0.51% of 340,000 active; in the data active means inhibition above about 40%
Target sequence (Q9Y4P1 whole entry, looked up): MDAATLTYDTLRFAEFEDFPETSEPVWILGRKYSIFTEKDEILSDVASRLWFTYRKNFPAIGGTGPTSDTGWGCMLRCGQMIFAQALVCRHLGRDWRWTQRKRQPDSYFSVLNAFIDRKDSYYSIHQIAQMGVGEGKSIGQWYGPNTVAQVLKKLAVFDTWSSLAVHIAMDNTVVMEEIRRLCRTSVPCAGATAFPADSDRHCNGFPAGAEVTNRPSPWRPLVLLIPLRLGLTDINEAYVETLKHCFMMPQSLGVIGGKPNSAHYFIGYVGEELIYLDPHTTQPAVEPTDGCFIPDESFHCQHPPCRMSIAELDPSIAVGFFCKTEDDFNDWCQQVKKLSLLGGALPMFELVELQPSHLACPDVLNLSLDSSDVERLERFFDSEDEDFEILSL
MT1-MMP act inh: MT1-MMP (human) activation inhibition. HT1080 RFP-PRO-GFP cells, GFP/RFP ratio fluorescence, overnight; percent of plate control window, DMSO zero. GFP/RFP ratio change, % at 20 µM. 0.061% of 360,000 active;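 active means GFP/RFP ratio change of at least 30% with cell ATP level not reduced by more than half and red fluorescence within 50% of control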
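Assay system: HT1080 RFP-PRO-GFP cells. Benchmarks: DMSO vehicle wells and RFP-L50D-GFP reporter cell wells. Times: overnight cell settling, then overnight compound exposure, 37 °C, 5% CO2. Compound: 20 µM single dose, 1% DMSO. Read-out basis: GFP/RFP fluorescence ratio.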
SKN-1 inh: C. elegans SKN-1 inhibition. 0.49% of 360,000 active. inhibition, % at 21.8 µM. C. elegans VP596 Pgst-4::GFP/RFP ratio, acrylamide-induced, 24 h. AID 624304;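 active means interference check ratio from 0.5 to 1.5 plus GFP to RFP signal ratio inhibition reaching or exceeding a fixed threshold, cut at about 30% in these data, passing the limit was not always enough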
Rh123 counter: membrane potential counter-screen of mitochondrial pore inhibitors; inhibition, % at 10 µM; isolated mitochondria, Rhodamine 123 fluorescence; shares compounds with MPTP block; 78% of 5,000 active; in the data active means inhibition above about 22%;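 further: 0% = DMSO vehicle and 100% = positive control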
Active calls of the source: *; . = no result shown. Sampled rows, rich in hits. Any-hit rate of the full collection: about 2.3%.

SMILES | MPTP block | ATG4B inhibitor | MT1-MMP act inh | SKN-1 inh | Rh123 counter
O=[N+]([O-])c1cc2c(c([N+](=O)[O-])c1)Nc1ccccc1O2 | 55* | . | -6 | 11 | 61*
Clc1ccc(/C=C\c2nccc3c2[nH]c2ccccc23)cc1 | 70* | 11 | -8 | -1 | 83*
CCOc1ccc(NC(=S)NNc2ccnc3cc(Cl)ccc23)cc1 | 81* | -8 | -2 | -4 | 63*
COCCn1cnnc1SCC(=O)Nc1cc(OC)c([N+](=O)[O-])cc1C | 0 | -1 | 2 | -1 | .
Cc1cccc(N/N=C(\C#N)S(=O)(=O)C(C)(C)C)c1 | 1 | -11 | 2 | 4 | .
CN(C)c1ccc(NC(=O)Nc2cccc(Cl)c2)cc1 | 74* | 0 | 5 | 17 | 72*
CC(CCC(=O)NN)C1CCC2C3CCC4CC(O)CCC4(C)C3CCC12C (stereo unspecified) | -2 | 0 | -1 | 16 | .
CC1=C/C(=N\OS(=O)(=O)c2ccccc2)C(C)=CC1=O | 98* | 0 | -23 | -3 | 100*
CCCOC1CCCN(C(=O)c2ccc(OC3CCN(Cc4ccccn4)CC3)cc2)C1 (stereo unspecified) | -1 | 4 | 0 | -7 | .
NN/C(=C\[N+](=O)[O-])Nc1ccccc1 | 3 | -10 | 5 | 10 | .
CCOC(=O)c1ccc(NC(=O)Nc2ccc3c4c(cccc24)C(=O)N3CC)cc1 | 95* | 11 | -35 | 9 | 33*
O=C(NCc1cccc(C(F)(F)F)c1)c1[nH]c(C(F)(F)F)nc1-c1ccccc1 | 51* | . | 1 | -5 | 99*
O=C1C2CC=CCC2C(=O)N1c1ccc(N2CCN(c3ccccn3)CC2)c([N+](=O)[O-])c1 (stereo unspecified) | 55* | 27 | 7 | 5 | 45*
Cc1ccc(Cc2cnc(N3C(=N)SC(C)C3=O)s2)cc1 (stereo unspecified) | -1 | 2 | 2 | 2 | .
CC(=O)c1ccc(S(=O)(=O)N2CCN(C(C)C(=O)N(C)Cc3ccccc3)CC2)cc1 (stereo unspecified) | 0 | -1 | 6 | 11 | .
Cc1ccc(-n2c(Cl)c(Cl)nc(Cl)c2=O)cc1 | 67* | -10 | 1 | -5 | 0
CCOC(=O)c1c(C)[nH]c(-c2csc(N)n2)c1C | -2 | -11 | 12 | 13 | .
Cc1cc(N2CCN(c3nc4ccccc4s3)CC2)n2ncnc2n1 | 82* | -4 | 6 | 0 | 73*
CCCCc1ccc(NC(=S)Nc2cccnc2)cc1 | 80* | -8 | -2 | -7 | 73*
CCc1c(C)nc2ccc(Br)cc2c1Cl | 97* | -12 | -5 | -6 | 93*
COc1cccc(/C=C2/Sc3ccc(C(=O)NCCN4CCCCCC4)cc3NC2=O)c1 | 95* | 0 | 4 | 10 | -7
COc1cc(C)c(NC(=S)Nc2cccc(Cl)c2)cc1OC | 83* | 31 | 5 | -3 | 83*
CCOC(=O)CC(N)c1cccc([N+](=O)[O-])c1 (stereo unspecified) | 0 | 1 | 9 | -9 | .
Cc1cccc(NC(=O)c2cc(-c3cc(C)c(C)cc3O)n[nH]2)c1 | 0 | 16 | 4 | 6 | .
CC(C)Cn1c(N)c(C(=O)COC(=O)Cc2cccc(C(F)(F)F)c2)c(=O)n(C)c1=O | 5 | -6 | 2 | 3 | .
SMILES | MPTP block | ATG4B inhibitor | MT1-MMP act inh | SKN-1 inh | Rh123 counter
COc1cc(S(=O)(=O)Nc2ccc(C(=O)NCC(=O)O)cc2)ccc1NC(C)=O | 0 | -4 | -2 | 4 | .
Cn1nc(CC(=O)Nc2ccc(N3CCN(C(=O)OC(C)(C)C)CC3)cc2)c2ccccc2c1=O | 101* | -4 | 3 | -1 | 74*
Cc1cccc(C)c1-n1nnnc1C1(C)CCC(=O)N1CCCN1CCOCC1 (stereo unspecified) | -1 | . | 1 | -2 | .
Cc1cc(O)c(-c2ccno2)cc1Cl | 82* | 2 | 0 | 6 | 88*
Cc1ccccc1NC(=O)c1cc(C(=O)c2cc(Cl)ccc2O)cn(-c2ccccc2C)c1=O | 90* | 36 | -32 | 2 | 75*
Cc1nnsc1C(=O)N/N=C/c1ccc2ccccc2c1O | 56* | -16 | -144 | 5 | 56*
O=C(CN1C(=O)S/C(=C\C=C\c2ccccc2)C1=O)Nc1ccccc1C(=O)O | 4 | 22 | 7 | 2 | .
CC[n+]1c(/C=C/c2ccc(OC)c(OC)c2)ccc2ccccc21 | 0 | -3 | -19 | -3 | .
Cc1cc(C)c(S(=O)(=O)NCC(c2ccco2)N2CCc3ccccc3C2)c(C)c1 (stereo unspecified) | 1 | 0 | 1 | 7 | .
CCN1C(=O)S/C(=C/c2ccc(Sc3nc4ccccc4[nH]3)o2)C1=O | 80* | -1 | -15 | -5 | 76*
Clc1ccc(Nc2ncnc3ccc(Br)cc23)cc1 | 87* | -2 | -27 | 36* | 87*
O=C(COc1ccccc1)NC(NC(=S)Nc1ccccc1O)C(Cl)(Cl)Cl (stereo unspecified) | 73* | -17 | 4 | 31 | 74*
COc1cc(NC(=O)c2ccno2)cc(C(=O)Nc2cccc(C(F)(F)F)c2)c1 | 35 | -17 | 8 | -12 | .
Cc1ccc(NC(=O)CN2CCc3ccccc3C2)cc1F | 1 | 10 | 7 | -7 | .
S=C(NCc1cccnc1)Nc1cc(Cl)cc(Cl)c1 | 82* | 2 | 4 | 0 | 82*
O=C1Nc2ccccc2Oc2cc([N+](=O)[O-])cc(Oc3ccccc3)c21 | 31 | 16 | -107 | 14 | .
CCC(=O)N1CCc2cc(S(=O)(=O)NCCC(=O)N3CC=C(c4ccccc4)CC3)ccc21 | 48 | . | 6 | -6 | .
COc1ccc(-c2cc(C)no2)cc1S(=O)(=O)NCC(C)c1ccccc1 (stereo unspecified) | -1 | -15 | 1 | -2 | .
O=C(COC(=O)c1ccc(F)c(S(=O)(=O)N2CCOCC2)c1)Nc1ccc(Cl)cn1 | -3 | . | 6 | 0 | .
COc1c(Br)cc(/C=N/n2c(-c3ccccc3)n[nH]c2=S)c(O)c1Br | 0 | 17 | 4 | -4 | .
O=C(Nc1ccc(OCC(F)(F)C(F)F)c(C(F)(F)F)c1)c1ccccc1 | 4 | 12 | -8 | 23 | .
O=[N+]([O-])c1ccc(NC(=S)NCCc2ccc(F)cc2)cc1 | 100* | -7 | -38 | 13 | 81*
COc1ccccc1CNc1nc(NC(C)C)nc2cc(-c3ccccc3)sc12 | 75* | . | 13 | -4 | 101*
COc1ccc(NS(=O)(=O)c2cccc(NC(=O)c3ccc(Cl)nc3)c2)cc1 | 100* | -8 | -8 | -5 | 94*
N#C/C(=C(/O)COC(=O)c1ccc(C#N)cc1)c1nc2ccccc2s1 | 79* | -13 | -4 | 5 | 88*
CC1CCC(NC(=O)C(C)N2C(=O)C3CCCCC3C2=O)CC1 (stereo unspecified) | 0 | -1 | -3 | 5 | .
N#CCCN(Cc1ccccc1)C(=O)Nc1ccc(F)cc1 | 2 | 4 | 2 | 7 | .
CCC(Sc1nc2ccc(C)cc2[nH]1)C(=O)O (stereo unspecified) | 0 | 8 | -2 | -4 | .
CCn1c2ccccc2c2cc(CNCc3ccc(OC)cc3OC)ccc21 | 73* | 5 | -5 | 4 | 37*
